For data set [1], the system named is Rattus norvegicus. The data set is described as follows: Antiinflammatory activity in po dosed rat assessed as inhibition of carrageenan-induced paw edema after 3 hrs. Type of data set: functional. The following applies: read-out: ID50 (the source's name). The method in brief:
(§1)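 Rats were given an oral gavage suspension in 1% methylcellulose, at doses equimolar to the parent NSAID: 0.71, 0.32 or 0.01 mmol/kg. Controls received an equal volume of vehicle. Carrageenan-induced paw edema was read 3 h after dosing. Activity is the % decrease in the inflammatory response versus the vehicle group.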

The test system of data set [2] is Rattus norvegicus. Kind of data set: Antiinflammatory activity in rat assessed as inhibition of carrageenan-induced paw edema at 0.32 mmol/kg, po after 3 hrs relative to control. Further details: scale not given: the % may be the effect or the level left. Type of data set: functional. The method in brief:
as §1

A short description of data set [3]: Lipophilicity, log P of the compound. Format: physicochemical. The following applies: octanol/water. In outline: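 Log P is a theoretical n-octanol/water distribution coefficient, calculated rather than measured.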
Data set [4] deals with Rattus norvegicus. Kind of data set: Antiinflammatory activity in rat assessed as inhibition of carrageenan-induced paw edema at 0.01 mmol/kg, po after 3 hrs relative to control. Type of data set: functional. Further details: scale not given: the % may be the effect or the level left. The method in brief:
as §1

Data set [5] relates to Rattus norvegicus. The data set is described as follows: Ulcerogenic effect in rat assessed as gastric ulcer overall length at 0.08 mmol/kg, po administered for 6 hrs. Format: toxicity, organism-based, Stomach. Particulars: in vivo. In outline: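 Rats were fasted 24 h with water allowed, then dosed orally at 0.08 mmol/kg as a suspension in 1% methylcellulose. Controls received vehicle. After 6 h, animals were killed by CO2 and stomachs opened along the greater curvature, rinsed and kept on ice. Each ulcer was measured along its greatest length under a magnifier. Ulcer index is the total ulcer length per stomach averaged over n = 4, ±SEM.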

The target of data set [6] is T1, Prostaglandin G/H synthase 1 (Ovis aries, UniProt P05979).
T1 sequence (P05979 whole entry): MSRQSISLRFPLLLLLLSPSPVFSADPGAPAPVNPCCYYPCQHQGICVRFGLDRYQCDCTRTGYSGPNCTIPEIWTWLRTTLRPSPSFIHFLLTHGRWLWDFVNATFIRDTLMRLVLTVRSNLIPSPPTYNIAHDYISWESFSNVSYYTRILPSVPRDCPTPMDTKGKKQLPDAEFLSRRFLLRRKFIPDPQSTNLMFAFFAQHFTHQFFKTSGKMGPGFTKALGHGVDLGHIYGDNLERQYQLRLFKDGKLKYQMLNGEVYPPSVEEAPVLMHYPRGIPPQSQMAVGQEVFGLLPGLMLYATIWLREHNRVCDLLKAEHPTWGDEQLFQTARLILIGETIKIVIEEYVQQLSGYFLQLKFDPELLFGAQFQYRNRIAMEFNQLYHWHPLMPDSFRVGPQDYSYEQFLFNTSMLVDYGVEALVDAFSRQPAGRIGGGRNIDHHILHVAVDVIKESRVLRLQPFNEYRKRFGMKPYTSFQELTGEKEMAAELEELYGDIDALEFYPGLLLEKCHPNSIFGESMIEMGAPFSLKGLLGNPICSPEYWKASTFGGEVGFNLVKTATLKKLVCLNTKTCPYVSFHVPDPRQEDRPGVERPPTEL
The data set is described as follows: Inhibition of ovine COX1. In outline: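 Ovine COX-1 was tested in a cyclooxygenase inhibitor screening kit, following the manufacturer's procedure. Deviation from the mean was <10%.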

The subject of data set [7] is Rattus norvegicus. The data set is described as follows: Antiinflammatory activity in rat assessed as inhibition of carrageenan-induced paw edema at 0.71 mmol/kg, po after 3 hrs relative to control. Type of data set: functional. More on the design: scale not given: the % may be the effect or the level left. In outline: as §1
The subject of data set [8] is Rattus norvegicus. The data set is described as follows: Ulcerogenic effect in rat assessed as gastric ulcer overall length at 1.4 mmol/kg, po administered for 6 hrs. Type of data set: toxicity, organism-based, Stomach. The following applies: in vivo. In outline: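 Rats fasted 24 h with water allowed, then given a suspension in 1.2 mL 1% methylcellulose by gavage. Controls received vehicle. At 6 h, CO2 euthanasia. Stomachs were opened along the greater curvature, rinsed and put on ice. Ulcers were counted and measured under a magnifier (≤1 mm = 1, 1–2 mm = 2, >2 mm = length). Ulcer index = summed length per stomach averaged over n = 4, ±SEM.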

SMILES strings stand for the structures.

Take `CC(C)Cc1ccc(C(C)C(=O)O)cc1` (stereo not given) [IBUPROFEN]: the ED50 in data set [1] came to 300 µmol/kg. Besides, the Activity in data set [2] came to 50%. The compound further came in with a logP in data set [3] of 3.7.
In the case of `COc1ccc2c(c1)c(CC(=O)Oc1ccc(CCO)cc1)c(C)n2C(=O)c1ccc(Cl)cc1`, the Activity in data set [4] was 61.3%. Moreover, in data set [5], the UI was 9.6 mm. Moreover, in data set [6], the IC50 was greater than 100 µM.
In the case of `CC(=O)Oc1ccccc1C(=O)Oc1ccc(CCO)cc1`, the Activity in data set [7] worked out at 58%. In data set [6], this compound yielded an IC50 of 0.03 µM. Also, in data set [3], the logP came to 2. Further, the UI in data set [8] amounted to 2.6 mm.
In the case of `COc1ccc2c(c1)c(CC(=O)O)c(C)n2C(=O)c1ccc(Cl)cc1` [INDOMETHACIN], the Activity in data set [4] was found to be 38.3%. In data set [5], the UI was determined as 34.4 mm.
Consider `CC(=O)Oc1ccccc1C(=O)O` [ASPIRIN], for which the ED50 in data set [1] turned out to be 700 µmol/kg. The Activity in data set [7] is on record as 50%. The logP in data set [3] is 1.2. In data set [8], the UI is on record as 57.4 mm.
In turn, `CC(C)Cc1ccc(C(C)C(=O)Oc2ccc(CCO)cc2)cc1` (stereo not given) had an IC50 in data set [6] of 6.44 µM. In addition, the Activity in data set [2] worked out at 63%. In data set [3], this compound came in with a logP of 4.6. In addition, the UI in data set [8] worked out at 3.5 mm.

(Values after ChEMBL document CHEMBL1955816, “Nitric oxide release is not required to decrease the ulcerogenic profile of nonsteroidal anti-inflammatory drugs” (J Med Chem, 2012).)
